Data reported in ChEMBL document CHEMBL2424619, “Small-molecule ligands of methyl-lysine binding proteins: optimization of selectivity for L3MBTL3” (J Med Chem, 2013).

Key:
[1] = molecular target: Lysine-specific demethylase 5A (Homo sapiens, UniProt P29375); test: Inhibition of JARID1A (unknown origin) after 30 mins by AlphaScreen assay
Procedure, shortened: (§1)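 AlphaScreen competition with histone peptide. Compounds in 3-fold, 10-point dilutions, top 10 or 30 μM; buffer 20 mM Tris pH 8.0, 25 mM NaCl, 2 mM DTT, 0.05% Tween-20. Protein-peptide mix 30 min RT, then streptavidin donor plus nickel-chelate acceptor beads (GST acceptor beads for GST-tagged PHF23, JARID1A) 30 min RT dark. […] Protein-free His6-biotin peptide counterscreen.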

[2] = molecular target: PHD finger protein 23 (Homo sapiens, UniProt Q9BUL5); test: Inhibition of PHF23 (unknown origin) after 30 mins by AlphaScreen assay
Procedure, shortened: (§2)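 AlphaScreen competition with histone peptide. Compounds in 3-fold, 10-point dilutions, top 10 or 30 μM; buffer 20 mM Tris pH 8.0, 25 mM NaCl, 2 mM DTT, 0.05% Tween-20. Protein-peptide mix 30 min RT, then streptavidin donor plus nickel-chelate acceptor beads (GST acceptor beads for GST-tagged PHF23, JARID1A) 30 min RT dark. Protein-free His6-biotin peptide counterscreen.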

[3] = molecular target: TP53-binding protein 1 (Homo sapiens, UniProt Q12888); test: Inhibition of 53BP1 (unknown origin) after 30 mins by AlphaScreen assay; procedure, shortened: as §1
[4] = molecular target: T1, E3 ubiquitin-protein ligase UHRF1 (Homo sapiens, UniProt Q96T88); test: Inhibition of UHRF1 (unknown origin) after 30 mins by AlphaScreen assay; procedure, shortened: as §1
T1 sequence (Q96T88 whole entry): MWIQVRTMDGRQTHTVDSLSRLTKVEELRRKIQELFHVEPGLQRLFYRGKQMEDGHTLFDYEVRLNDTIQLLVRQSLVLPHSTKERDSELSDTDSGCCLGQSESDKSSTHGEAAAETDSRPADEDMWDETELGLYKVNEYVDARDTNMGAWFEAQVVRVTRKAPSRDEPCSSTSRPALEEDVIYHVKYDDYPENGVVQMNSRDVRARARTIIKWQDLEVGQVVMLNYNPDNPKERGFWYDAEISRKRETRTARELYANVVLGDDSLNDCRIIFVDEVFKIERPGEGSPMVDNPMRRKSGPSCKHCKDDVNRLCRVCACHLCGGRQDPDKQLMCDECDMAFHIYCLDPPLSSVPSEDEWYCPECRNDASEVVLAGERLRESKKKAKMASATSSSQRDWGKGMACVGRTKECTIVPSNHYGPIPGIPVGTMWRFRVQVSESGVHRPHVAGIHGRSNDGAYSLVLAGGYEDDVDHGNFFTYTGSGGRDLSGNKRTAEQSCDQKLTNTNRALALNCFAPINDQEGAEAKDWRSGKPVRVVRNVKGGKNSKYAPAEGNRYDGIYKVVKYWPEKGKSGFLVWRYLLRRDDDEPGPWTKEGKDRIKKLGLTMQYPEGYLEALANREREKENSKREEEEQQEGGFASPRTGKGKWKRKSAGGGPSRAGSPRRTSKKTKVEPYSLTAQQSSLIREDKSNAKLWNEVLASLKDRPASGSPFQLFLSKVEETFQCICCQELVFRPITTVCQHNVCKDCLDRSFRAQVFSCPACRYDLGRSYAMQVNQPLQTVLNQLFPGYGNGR

[5] = molecular target: T2, Chromobox protein homolog 7 (Homo sapiens, UniProt O95931); test: Inhibition of CBX7 (unknown origin) after 30 mins by AlphaScreen assay; procedure, shortened: as §2
T2 sequence (O95931 whole entry): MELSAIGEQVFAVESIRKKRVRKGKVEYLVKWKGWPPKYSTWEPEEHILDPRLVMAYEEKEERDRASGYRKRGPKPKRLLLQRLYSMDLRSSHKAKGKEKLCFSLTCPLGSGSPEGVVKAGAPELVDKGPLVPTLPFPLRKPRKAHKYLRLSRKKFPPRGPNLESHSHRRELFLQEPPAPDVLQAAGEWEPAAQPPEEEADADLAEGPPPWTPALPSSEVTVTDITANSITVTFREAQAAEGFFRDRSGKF

[6] = molecular target: T3, Scm-like with four MBT domains protein 1 (Homo sapiens, UniProt Q9UHJ3); test: Inhibition of SFMBT1 (unknown origin) after 30 mins by AlphaScreen assay; procedure, shortened: as §1
T3 sequence (Q9UHJ3 whole entry): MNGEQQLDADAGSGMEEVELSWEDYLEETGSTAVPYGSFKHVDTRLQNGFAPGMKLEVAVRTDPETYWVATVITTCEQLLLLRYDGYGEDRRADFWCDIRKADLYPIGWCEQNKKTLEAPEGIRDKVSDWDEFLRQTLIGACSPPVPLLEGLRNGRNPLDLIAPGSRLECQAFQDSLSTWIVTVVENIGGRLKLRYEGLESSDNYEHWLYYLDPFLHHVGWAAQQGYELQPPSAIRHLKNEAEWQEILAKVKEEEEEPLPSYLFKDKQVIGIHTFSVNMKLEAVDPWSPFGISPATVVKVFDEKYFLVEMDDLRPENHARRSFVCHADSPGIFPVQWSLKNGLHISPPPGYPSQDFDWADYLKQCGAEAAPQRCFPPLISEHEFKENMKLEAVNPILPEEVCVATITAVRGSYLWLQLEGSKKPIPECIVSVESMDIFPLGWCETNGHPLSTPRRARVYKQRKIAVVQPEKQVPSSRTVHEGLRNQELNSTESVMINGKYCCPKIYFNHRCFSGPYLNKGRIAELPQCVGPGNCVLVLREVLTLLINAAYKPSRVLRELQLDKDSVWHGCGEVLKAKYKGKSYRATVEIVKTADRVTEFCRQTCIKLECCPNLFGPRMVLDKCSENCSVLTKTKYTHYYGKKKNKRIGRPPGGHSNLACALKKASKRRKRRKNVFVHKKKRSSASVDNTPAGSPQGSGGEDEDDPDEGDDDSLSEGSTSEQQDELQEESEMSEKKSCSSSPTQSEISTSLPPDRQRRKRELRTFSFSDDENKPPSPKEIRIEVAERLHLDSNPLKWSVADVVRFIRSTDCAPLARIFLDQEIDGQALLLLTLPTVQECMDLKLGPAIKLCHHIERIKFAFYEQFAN

Sequence of PHD finger protein 23 (Q9BUL5 whole entry): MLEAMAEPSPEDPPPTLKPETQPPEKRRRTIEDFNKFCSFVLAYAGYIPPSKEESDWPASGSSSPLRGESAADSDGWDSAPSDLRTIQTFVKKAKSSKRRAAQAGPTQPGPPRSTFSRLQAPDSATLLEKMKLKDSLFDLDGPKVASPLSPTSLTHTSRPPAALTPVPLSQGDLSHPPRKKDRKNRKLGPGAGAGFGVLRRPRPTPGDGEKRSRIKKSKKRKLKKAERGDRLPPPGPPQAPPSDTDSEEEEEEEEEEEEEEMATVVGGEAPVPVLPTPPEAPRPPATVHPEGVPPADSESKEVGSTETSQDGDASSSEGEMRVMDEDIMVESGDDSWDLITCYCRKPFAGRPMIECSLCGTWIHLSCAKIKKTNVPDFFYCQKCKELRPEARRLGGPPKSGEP
Sequence of TP53-binding protein 1 (Q12888 whole entry): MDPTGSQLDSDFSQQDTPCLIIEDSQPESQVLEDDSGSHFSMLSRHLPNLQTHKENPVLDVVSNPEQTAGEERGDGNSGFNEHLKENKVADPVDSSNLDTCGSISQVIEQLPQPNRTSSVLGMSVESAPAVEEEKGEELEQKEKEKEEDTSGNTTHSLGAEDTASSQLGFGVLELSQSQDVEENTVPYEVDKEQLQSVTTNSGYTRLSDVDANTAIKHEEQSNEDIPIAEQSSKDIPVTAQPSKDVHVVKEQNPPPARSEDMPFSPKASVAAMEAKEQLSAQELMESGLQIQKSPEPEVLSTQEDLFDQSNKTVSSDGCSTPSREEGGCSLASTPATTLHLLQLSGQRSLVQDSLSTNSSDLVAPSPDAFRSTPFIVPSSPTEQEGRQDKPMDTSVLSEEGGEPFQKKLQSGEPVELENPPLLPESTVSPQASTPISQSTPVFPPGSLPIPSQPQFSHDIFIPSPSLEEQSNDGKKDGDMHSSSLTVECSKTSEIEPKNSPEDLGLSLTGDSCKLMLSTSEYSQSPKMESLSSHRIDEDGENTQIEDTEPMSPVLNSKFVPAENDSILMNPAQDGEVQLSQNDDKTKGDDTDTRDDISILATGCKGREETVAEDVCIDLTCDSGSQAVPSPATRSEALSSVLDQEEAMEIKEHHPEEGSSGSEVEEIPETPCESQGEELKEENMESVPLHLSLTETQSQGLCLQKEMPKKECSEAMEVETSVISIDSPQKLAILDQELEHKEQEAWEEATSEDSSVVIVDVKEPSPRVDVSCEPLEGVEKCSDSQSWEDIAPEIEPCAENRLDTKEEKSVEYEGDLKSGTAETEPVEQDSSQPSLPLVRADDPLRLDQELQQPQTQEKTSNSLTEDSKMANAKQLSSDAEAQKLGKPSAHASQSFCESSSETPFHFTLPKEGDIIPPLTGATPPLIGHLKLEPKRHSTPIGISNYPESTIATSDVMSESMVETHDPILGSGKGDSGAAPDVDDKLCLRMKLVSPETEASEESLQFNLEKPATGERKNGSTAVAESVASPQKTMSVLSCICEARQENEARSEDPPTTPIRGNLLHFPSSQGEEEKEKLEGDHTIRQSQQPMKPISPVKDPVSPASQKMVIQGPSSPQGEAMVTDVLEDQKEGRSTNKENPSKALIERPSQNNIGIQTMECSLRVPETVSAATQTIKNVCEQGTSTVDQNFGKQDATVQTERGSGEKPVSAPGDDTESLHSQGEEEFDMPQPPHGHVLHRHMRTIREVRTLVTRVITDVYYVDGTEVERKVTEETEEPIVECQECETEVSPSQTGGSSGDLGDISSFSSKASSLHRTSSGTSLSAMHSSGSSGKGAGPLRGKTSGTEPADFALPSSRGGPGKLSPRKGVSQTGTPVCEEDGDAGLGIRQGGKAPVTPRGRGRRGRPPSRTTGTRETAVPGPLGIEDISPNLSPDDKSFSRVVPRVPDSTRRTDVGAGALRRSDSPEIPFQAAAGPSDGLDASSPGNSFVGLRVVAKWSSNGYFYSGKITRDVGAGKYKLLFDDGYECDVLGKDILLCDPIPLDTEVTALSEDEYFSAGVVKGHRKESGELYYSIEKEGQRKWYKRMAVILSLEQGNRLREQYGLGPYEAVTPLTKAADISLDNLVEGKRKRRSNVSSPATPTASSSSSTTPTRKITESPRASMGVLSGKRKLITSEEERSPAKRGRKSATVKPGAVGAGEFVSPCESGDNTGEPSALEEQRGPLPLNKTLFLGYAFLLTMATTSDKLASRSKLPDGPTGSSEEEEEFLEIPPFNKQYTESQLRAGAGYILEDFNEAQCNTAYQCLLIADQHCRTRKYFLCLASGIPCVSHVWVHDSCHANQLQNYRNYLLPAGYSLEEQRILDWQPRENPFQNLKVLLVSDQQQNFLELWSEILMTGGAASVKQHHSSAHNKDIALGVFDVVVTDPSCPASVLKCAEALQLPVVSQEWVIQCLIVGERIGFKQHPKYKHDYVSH
Sequence of Lysine-specific demethylase 5A (P29375 whole entry): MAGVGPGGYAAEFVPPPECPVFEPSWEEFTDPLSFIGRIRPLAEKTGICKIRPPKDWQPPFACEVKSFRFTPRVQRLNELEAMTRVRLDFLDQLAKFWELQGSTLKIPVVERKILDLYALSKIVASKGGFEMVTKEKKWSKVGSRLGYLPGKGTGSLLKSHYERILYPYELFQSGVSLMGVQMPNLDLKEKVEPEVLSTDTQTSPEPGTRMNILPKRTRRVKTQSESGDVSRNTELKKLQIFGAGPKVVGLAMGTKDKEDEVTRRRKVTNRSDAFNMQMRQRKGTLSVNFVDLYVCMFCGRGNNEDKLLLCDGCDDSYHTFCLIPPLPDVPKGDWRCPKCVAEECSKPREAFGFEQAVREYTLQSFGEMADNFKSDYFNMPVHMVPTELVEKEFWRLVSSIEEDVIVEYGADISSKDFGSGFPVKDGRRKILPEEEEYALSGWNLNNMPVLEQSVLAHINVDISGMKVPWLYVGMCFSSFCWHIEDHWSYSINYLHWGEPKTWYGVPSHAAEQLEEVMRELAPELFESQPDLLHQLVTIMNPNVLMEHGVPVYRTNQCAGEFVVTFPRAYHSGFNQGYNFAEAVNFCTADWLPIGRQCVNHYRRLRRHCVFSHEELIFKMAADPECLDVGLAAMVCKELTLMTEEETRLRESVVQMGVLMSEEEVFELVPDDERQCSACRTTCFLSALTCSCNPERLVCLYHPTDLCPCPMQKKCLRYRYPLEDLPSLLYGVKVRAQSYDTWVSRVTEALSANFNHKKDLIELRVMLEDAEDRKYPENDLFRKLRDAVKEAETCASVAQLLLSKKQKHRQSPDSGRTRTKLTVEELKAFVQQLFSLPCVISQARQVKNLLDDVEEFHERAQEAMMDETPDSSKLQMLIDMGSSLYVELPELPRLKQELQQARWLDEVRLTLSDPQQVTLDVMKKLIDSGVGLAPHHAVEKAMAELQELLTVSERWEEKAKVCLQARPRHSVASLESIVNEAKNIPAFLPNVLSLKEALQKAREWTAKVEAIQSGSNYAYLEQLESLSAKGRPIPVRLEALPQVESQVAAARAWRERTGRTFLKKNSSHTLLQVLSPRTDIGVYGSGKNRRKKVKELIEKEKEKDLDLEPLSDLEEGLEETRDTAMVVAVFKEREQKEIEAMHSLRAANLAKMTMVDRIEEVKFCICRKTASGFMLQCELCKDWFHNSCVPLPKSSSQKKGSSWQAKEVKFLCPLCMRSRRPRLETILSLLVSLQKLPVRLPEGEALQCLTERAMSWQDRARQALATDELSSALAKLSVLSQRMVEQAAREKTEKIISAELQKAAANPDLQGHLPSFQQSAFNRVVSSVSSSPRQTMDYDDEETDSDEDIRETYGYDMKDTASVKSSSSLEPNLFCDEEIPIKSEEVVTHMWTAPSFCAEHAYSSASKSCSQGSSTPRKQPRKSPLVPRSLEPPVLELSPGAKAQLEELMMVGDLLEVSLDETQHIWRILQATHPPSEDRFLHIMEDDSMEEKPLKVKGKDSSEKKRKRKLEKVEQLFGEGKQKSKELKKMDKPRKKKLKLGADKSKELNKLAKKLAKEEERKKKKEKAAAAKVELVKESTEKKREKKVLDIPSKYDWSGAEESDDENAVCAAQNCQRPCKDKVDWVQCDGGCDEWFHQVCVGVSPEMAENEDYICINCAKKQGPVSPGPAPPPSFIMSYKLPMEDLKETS

SMILES	IC50 [1]	IC50 [2]	IC50 [3]	IC50 [4]	IC50 [5]	IC50 [6]
CC(C1CCN(C(=O)c2ccc(C(=O)N3CCC(N4CCCC4)CC3)cc2)CC1)N1CCN(C)CC1 (stereo unspecified)	> 10 µM	> 10 µM	> 10 µM	> 10 µM	> 10 µM	> 10 µM
CCN1Cc2ccc(NC(=O)c3ccc(C(=O)N4CC5CCC(C4)C5N4CCCC4)cc3)cc2C1 (stereo unspecified)	> 10 µM	> 10 µM	> 10 µM	> 10 µM	> 10 µM	> 10 µM
CN1CCC(N2CCN(C(=O)c3ccc(C(=O)N4CCC(N5CCCC5)CC4)cc3)CC2)CC1	> 10 µM	> 10 µM	> 10 µM	> 10 µM	> 10 µM	> 10 µM
CCN1Cc2ccc(NC(=O)c3ccc(C(=O)N4CCC(C5CCCN5)CC4)c(Nc4ccccc4)c3)cc2C1 (stereo unspecified)	> 10 µM	> 10 µM	> 10 µM	> 10 µM	> 10 µM	> 10 µM
Cc1cc(C(=O)N2CCC(N3CCCC3)CC2)c(C)cc1C(=O)N1CCC(N2CCCC2)CC1	> 10 µM	> 10 µM	> 10 µM	> 10 µM	> 10 µM	> 10 µM
O=C(c1cncc(Br)c1)N1CCC(N2CCCC2)CC1	> 10 µM	> 10 µM	> 10 µM	> 10 µM	> 10 µM	> 10 µM
O=C(c1ccc(C(=O)N2CCC(N3CCCC3)C2)cc1)N1CCC(N2CCCC2)CC1 (stereo unspecified)	> 10 µM	> 10 µM	> 10 µM	> 10 µM	> 10 µM	> 10 µM
O=C(c1ccc(C(=O)N2CCC(N3CCCC3)CC2)cc1)N1CCC(C2CCCN2)CC1 (stereo unspecified)	> 10 µM	> 10 µM	> 10 µM	> 10 µM	> 10 µM	> 10 µM
O=C(c1ccc(C(=O)N2CCC(N3CCCC3)CC2)nc1)N1CCC(N2CCCC2)CC1	> 10 µM	> 10 µM	> 10 µM	> 10 µM	> 10 µM	> 10 µM
CN1CCN2CC(NC(=O)c3ccc(C(=O)N4CCC(N5CCCC5)CC4)cc3)CC2C1 (stereo unspecified)	> 10 µM	> 10 µM	> 10 µM	> 10 µM	> 10 µM	> 10 µM
CN(C)C1CCN(C(=O)c2ccc(C(=O)N3CCC(N4CCCC4)CC3)cc2)CC1	> 10 µM	> 10 µM	> 10 µM	> 10 µM	> 10 µM	> 10 µM
O=C(c1ccc(C(=O)N2CCC(N3CCCC3)CC2)c(Br)c1)N1CCC(N2CCCC2)CC1	> 10 µM	> 10 µM	> 10 µM	> 10 µM	> 10 µM	> 10 µM
O=C(c1ccc(C(=O)N2CCC3(CCNC3)C2)cc1)N1CCC(N2CCCC2)CC1 (stereo unspecified)	> 10 µM	> 10 µM	> 10 µM	> 10 µM	> 10 µM	> 10 µM
O=C(c1ccc(C(=O)N2CCC(N3CCCC3)CC2)c(-c2ccccc2)c1)N1CCC(N2CCCC2)CC1	> 10 µM	> 10 µM	> 10 µM	> 10 µM	> 10 µM	> 10 µM
O=C(c1ccc(C(=O)N2CCC(N3CCCC3)CC2)c2ccccc12)N1CCC(N2CCCC2)CC1	> 10 µM	> 10 µM	10.7 µM	> 10 µM	> 10 µM	> 10 µM
O=C(c1ccc(C(=O)N2CCC(N3CCC3)CC2)cc1)N1CCC(N2CCC2)CC1	> 10 µM	> 10 µM	> 10 µM	> 10 µM	> 10 µM	> 10 µM
O=C(c1ccc(C(=O)N2CCC(N3CCCC3)CC2)cc1)N1CCCC(N2CCCC2)CC1 (stereo unspecified)	> 10 µM	> 10 µM	> 10 µM	> 10 µM	> 10 µM	> 10 µM
O=C(c1ccc(C(=O)N2CCC(N3CCOCC3)CC2)cc1)N1CCC(N2CCCC2)CC1	> 10 µM	> 10 µM	> 10 µM	> 10 µM	> 10 µM	> 10 µM
O=C(c1ccc(C(=O)N2CCC(N3CCCC3)CC2)c(Cc2ccccc2)c1)N1CCC(N2CCCC2)CC1	> 10 µM	> 10 µM	> 10 µM	> 10 µM	> 10 µM	> 10 µM
O=C(c1ccc(N2CCC(N3CCCC3)CC2)cc1)N1CCC(N2CCCC2)CC1	> 10 µM	> 10 µM	7.4 µM	> 10 µM	> 10 µM	> 10 µM
C[N+]1(C2CCN(C(=O)c3ccc(C(=O)N4CCC(N5CCCC5)CC4)cc3)CC2)CCCC1	> 10 µM	> 10 µM	> 10 µM	> 10 µM	> 10 µM	> 10 µM
O=C(c1ccc(C(=O)N2CC(N3CCCC3)C2)cc1)N1CCC(N2CCCC2)CC1	> 10 µM	> 10 µM	> 10 µM	> 10 µM	> 10 µM	> 10 µM
O=C(c1ccc(S(=O)(=O)N2CCC(N3CCCC3)CC2)cc1)N1CCC(N2CCCC2)CC1	> 10 µM	> 10 µM	> 10 µM	> 10 µM	> 10 µM	> 10 µM
O=C(NCCCN1CCCC1)c1ccc(C(=O)N2CCC(N3CCCC3)CC2)cc1	> 10 µM	> 10 µM	> 10 µM	> 10 µM	> 10 µM	> 10 µM
Nc1cc(C(=O)N2CCC(N3CCCC3)CC2)ccc1C(=O)N1CCC(N2CCCC2)CC1	> 10 µM	> 10 µM	> 10 µM	> 10 µM	> 10 µM	> 10 µM
O=C(c1ccc(CN2CCC(N3CCCC3)CC2)cc1)N1CCC(N2CCCC2)CC1	> 10 µM	> 10 µM	> 10 µM	> 10 µM	> 10 µM	> 10 µM
O=C(c1ccc(C(=O)N2CCC(N3CCCC3)CC2)cc1)N1CCC(C2CCCCC2)CC1	> 10 µM		> 10 µM	> 10 µM	> 10 µM	> 10 µM
